Test system: FOPFlash reporter
Test: Wnt reporter assay, FOPFlash negative control
Type: cell-based
Conditions: 293T cells, 50 mM LiCl, 24 h, luciferase
How it was run: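 293T cells transfected with the FOPFlash plasmid, whose TCF/LEF binding sites are mutated. This plasmid served as a negative control for the TOPFlash reporter, which carries eight TCF/LEF binding-site repeats. Wnt signalling was activated with the GSK3beta inhibitor LiCl. Cells were exposed to increasing concentrations of test compound, and reporter activity was then measured.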

CCOC(=O)c1ccc(NS(=O)(=O)c2ccc(Br)cc2)cc1 [Compound 17]
Effect on activity of FOP reporter: failed to prevent

— article PMC6466550 (ACS Medicinal Chemistry Letters, 2019)
